Data: ChEMBL document CHEMBL2406966, “Structure and Property Based Design of Pyrazolo[1,5-a]pyrimidine Inhibitors of CK2 Kinase with Activity in Vivo” (ACS Med Chem Lett, 2013)
≈ marks a conversion by molar mass, not a printed value. Values belong to the compound of their own block, whether it stands above or below them. Calls of active or inactive are those of the source. No cut-off for these calls is given here.

Key:
[1] = Cmax in po dosed rat; format: ADME, organism-based; parameters: route oral; settings: in vivo
HCT-116 = assay: Growth inhibition of human HCT116 cells after 72 hrs by Alamar blue assay; format: functional; settings: HCT-116, 72 h
[2] = biological target: Casein kinase II subunit alpha (Homo sapiens, UniProt P68400); assay: Inhibition of N-terminal His6X-tagged recombinant human full length casein kinase-2alpha expressed in SF21 cells using BODIPY-FL-RRRDDDSDDD-CONH2 as substrate preincubated for 20 mins measured after 90 mins by mobility shift assay
MDR1 [3] = assay: Efflux ratio of apparent permeability across apical to basolateral side in porcine LLC cells expressing MDR1; format: ADME, cell-based, Sus scrofa; settings: pig, LLC-PK1
In short: (§1)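 MDR1-expressing LLCK cell monolayers. Apical-to-basolateral apparent permeability (Papp) measured in cm/s; efflux ratio also determined.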

physchem = settings: octanol/water, pH 7.4
[4] = Aqueous solubility of the compound in phosphate buffer at pH 7.4 after 24 hrs; format: physicochemical
MDR1 [5] = assay: Apparent permeability across apical to basolateral side in porcine LLC cells expressing MDR1; format: ADME, cell-based, Sus scrofa; settings: pig, LLC-PK1; in short: as §1
[6] = Intrinsic clearance in rat liver microsomes; format: ADME, Microsome; settings: read-out: CLH
In short: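 Incubation with rat liver microsomes; intrinsic clearance reported in μL/min/mg.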

[7] = Antitumor activity against human DLD2 cells xenografted in mouse assessed as tumor growth inhibition at 5 mg/kg, po bid after 14 days relative to control; format: functional; settings: DLD2, 336 h, read-out: TGI
[8] = biological target: T1, Dual specificity tyrosine-phosphorylation-regulated kinase 2 (Homo sapiens) (UniProt Q92630); assay: Inhibition of Dyrk-2 (unknown origin) assessed as residual activity at 0.1 uM/L relative to control
T1 sequence (whole entry): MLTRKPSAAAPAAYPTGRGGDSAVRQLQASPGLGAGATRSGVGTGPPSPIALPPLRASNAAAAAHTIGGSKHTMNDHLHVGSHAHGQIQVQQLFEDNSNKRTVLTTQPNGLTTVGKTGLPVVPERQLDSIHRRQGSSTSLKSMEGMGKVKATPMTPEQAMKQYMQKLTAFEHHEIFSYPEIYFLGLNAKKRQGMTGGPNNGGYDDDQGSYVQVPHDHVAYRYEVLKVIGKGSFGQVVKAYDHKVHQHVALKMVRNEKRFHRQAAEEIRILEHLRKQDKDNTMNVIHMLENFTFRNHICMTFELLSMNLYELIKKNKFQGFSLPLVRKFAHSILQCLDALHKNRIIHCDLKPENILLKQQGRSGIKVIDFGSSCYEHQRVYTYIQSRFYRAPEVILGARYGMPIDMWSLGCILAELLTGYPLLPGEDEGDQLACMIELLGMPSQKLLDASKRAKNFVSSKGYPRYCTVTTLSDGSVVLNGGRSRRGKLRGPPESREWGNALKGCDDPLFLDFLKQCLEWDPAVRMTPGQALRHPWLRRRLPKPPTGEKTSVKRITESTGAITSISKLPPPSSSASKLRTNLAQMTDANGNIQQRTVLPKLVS
In short: (§2)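 KINOMEscan competition binding panel measuring displacement of an immobilized, active-site-directed ligand. Test concentration was 0.1 μM/L. Read-out was residual activity as % of DMSO control.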

[9] = biological target: Homeodomain-interacting protein kinase 1 (Homo sapiens) (UniProt Q86Z02); assay: Inhibition of Hipk-1 (unknown origin) assessed as residual activity at 0.1 uM/L relative to control; in short: as §2
[10] = biological target: Homeodomain-interacting protein kinase 2 (Homo sapiens, UniProt Q9H2X6); assay: Inhibition of Hipk-2 (unknown origin)
Mus musculus [11] = assay: In vivo inhibition of CK2 in human DLD2 cells xenografted in mouse assessed as inhibition of AKT phosphorylation at Ser129 at 10 mg/kg, po measured up to 24 hrs by ELISA; format: functional, organism-based; parameters: dose 10 mg/kg
In short: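 DLD-1 AKT1-overexpressing xenograft mice received a single oral dose of 10 mg/kg. pAKT S129 in tumour cell lysates was quantified by ELISA over time and plotted against plasma drug concentration.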

[12] = biological target: Glycogen synthase kinase-3 beta (Homo sapiens, UniProt P49841); assay: Inhibition of GSK3beta (unknown origin)
[13] = biological target: Death-associated protein kinase 1 (Homo sapiens) (UniProt P53355); assay: Inhibition of Dapk-1 (unknown origin) assessed as residual activity at 0.1 uM/L relative to control; in short: as §2
[14] = biological target: Serine/threonine-protein kinase pim-3 (Homo sapiens, UniProt Q86V86); assay: Inhibition of PIM3 (unknown origin)
[15] = Fraction unbound in human plasma at 10 uM by equilibrium dialysis method; format: ADME, cell-free
[16] = biological target: T2, Dual specificity tyrosine-phosphorylation-regulated kinase 3 (Homo sapiens, UniProt O43781); assay: Inhibition of Dyrk-3 (unknown origin)
T2 sequence (O43781 whole entry): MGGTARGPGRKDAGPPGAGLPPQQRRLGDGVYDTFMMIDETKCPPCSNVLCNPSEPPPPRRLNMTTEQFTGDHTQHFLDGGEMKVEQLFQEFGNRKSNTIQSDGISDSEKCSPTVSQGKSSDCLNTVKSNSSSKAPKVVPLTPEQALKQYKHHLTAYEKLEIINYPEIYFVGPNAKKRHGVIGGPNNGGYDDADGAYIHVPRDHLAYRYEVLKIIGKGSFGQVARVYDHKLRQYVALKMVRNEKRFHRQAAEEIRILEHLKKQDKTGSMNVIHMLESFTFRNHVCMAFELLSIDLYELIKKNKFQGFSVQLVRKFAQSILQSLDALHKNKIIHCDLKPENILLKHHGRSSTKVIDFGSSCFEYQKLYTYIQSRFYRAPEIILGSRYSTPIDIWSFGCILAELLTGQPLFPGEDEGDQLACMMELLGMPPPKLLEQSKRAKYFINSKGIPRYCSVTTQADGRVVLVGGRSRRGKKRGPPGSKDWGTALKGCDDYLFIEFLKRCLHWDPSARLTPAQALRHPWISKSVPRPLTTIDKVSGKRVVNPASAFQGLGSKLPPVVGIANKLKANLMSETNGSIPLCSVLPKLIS

[17] = biological target: Cyclin-dependent kinase 2 (Homo sapiens, UniProt P24941); assay: Inhibition of CDK2 (unknown origin)
Mus musculus [18] = assay: In vivo inhibition of CK2 in human DLD2 cells xenografted in mouse assessed as inhibition of AKT phosphorylation at Ser129 at 10 mg/kg, po measured at 3 to 8 hrs by Western blot analysis; format: functional, organism-based; parameters: dose 10 mg/kg
In short: (§3)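 Mice bearing DLD-1 xenografts overexpressing AKT1 received a single oral dose (10 or 12.5 mg/kg). Tumour cell lysates were taken at 3, 8 and 24 h post-dose and probed for pAKT S129 by Western blot.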

Mus musculus [19] = assay: In vivo inhibition of CK2 in human DLD2 cells xenografted in mouse assessed as inhibition of AKT phosphorylation at Ser129 at 10 mg/kg, po measured at 24 hrs by Western blot analysis; format: functional, organism-based; parameters: dose 10 mg/kg; in short: as §3
[20] = Plasma half life in rat at 10 mg/kg, po; format: ADME, organism-based; parameters: dose 10 mg/kg, route oral
In short: (§4)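 Rats were given a single oral dose of 10 mg/kg. Plasma pharmacokinetics yielded bioavailability (F, %), half-life (h) and clearance (mL/min/kg).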

[21] = biological target: Homeodomain-interacting protein kinase 3 (Homo sapiens) (UniProt Q9H422); assay: Inhibition of Hipk-3 (unknown origin) assessed as residual activity at 0.1 uM/L relative to control; in short: as §2
[22] = biological target: Death-associated protein kinase 2 (Homo sapiens) (UniProt Q9UIK4); assay: Inhibition of Dapk-2 (unknown origin) assessed as residual activity at 0.1 uM/L relative to control; in short: as §2
[23] = biological target: Dual specificity tyrosine-phosphorylation-regulated kinase 1A (Homo sapiens) (UniProt Q13627); assay: Inhibition of Dyrk-1 (unknown origin) assessed as residual activity at 0.1 uM/L relative to control; in short: as §2
[24] = biological target: Death-associated protein kinase 3 (Homo sapiens) (UniProt O43293); assay: Inhibition of Dapk-3 (unknown origin) assessed as residual activity at 0.1 uM/L relative to control
In short: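 Kinome-wide competition binding panel: measures the compound's ability to compete with an immobilized, active-site-directed ligand for kinase binding. Inhibitor tested at 0.1 μM/L. Read-out is residual activity as a percentage of the DMSO control.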

[25] = Antitumor activity against human DLD2 cells xenografted in mouse assessed as tumor growth inhibition at 10 mg/kg, po qd after 14 days relative to control; format: functional; settings: DLD2, 336 h, read-out: TGI
[26] = Oral bioavailability in rat at 10 mg/kg; format: ADME, organism-based; settings: in vivo; in short: as §4
[27] = Clearance in rat at 10 mg/kg, po; format: ADME, organism-based; parameters: dose 10 mg/kg, route oral; settings: in vivo; in short: as §4
cells = settings: Homo sapiens, HCT-116
[28] = biological target: Voltage-gated inwardly rectifying potassium channel KCNH2 (Homo sapiens, UniProt Q12809); assay: Binding affinity to human ERG expressed in CHO cells by IonWorks assay
[29] = Inhibition of casein kinase-2 (unknown origin); parameters: species or system Homo sapiens
In short: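 Recombinant human full-length CK2α phosphorylating a synthetic peptide substrate, run at Km ATP concentration.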

Casein kinase II subunit alpha, sequence (P68400 whole entry): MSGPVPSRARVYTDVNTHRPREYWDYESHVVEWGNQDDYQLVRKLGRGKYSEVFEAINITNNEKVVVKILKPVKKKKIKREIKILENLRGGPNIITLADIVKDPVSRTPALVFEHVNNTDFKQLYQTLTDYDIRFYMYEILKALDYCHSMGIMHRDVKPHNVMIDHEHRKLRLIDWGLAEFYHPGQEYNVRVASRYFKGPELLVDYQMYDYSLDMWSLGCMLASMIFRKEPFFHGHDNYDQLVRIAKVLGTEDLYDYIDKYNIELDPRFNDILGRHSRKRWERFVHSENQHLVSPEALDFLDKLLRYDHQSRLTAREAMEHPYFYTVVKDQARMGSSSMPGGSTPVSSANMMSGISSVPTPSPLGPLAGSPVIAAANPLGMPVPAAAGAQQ
Homeodomain-interacting protein kinase 2, sequence (Q9H2X6 whole entry): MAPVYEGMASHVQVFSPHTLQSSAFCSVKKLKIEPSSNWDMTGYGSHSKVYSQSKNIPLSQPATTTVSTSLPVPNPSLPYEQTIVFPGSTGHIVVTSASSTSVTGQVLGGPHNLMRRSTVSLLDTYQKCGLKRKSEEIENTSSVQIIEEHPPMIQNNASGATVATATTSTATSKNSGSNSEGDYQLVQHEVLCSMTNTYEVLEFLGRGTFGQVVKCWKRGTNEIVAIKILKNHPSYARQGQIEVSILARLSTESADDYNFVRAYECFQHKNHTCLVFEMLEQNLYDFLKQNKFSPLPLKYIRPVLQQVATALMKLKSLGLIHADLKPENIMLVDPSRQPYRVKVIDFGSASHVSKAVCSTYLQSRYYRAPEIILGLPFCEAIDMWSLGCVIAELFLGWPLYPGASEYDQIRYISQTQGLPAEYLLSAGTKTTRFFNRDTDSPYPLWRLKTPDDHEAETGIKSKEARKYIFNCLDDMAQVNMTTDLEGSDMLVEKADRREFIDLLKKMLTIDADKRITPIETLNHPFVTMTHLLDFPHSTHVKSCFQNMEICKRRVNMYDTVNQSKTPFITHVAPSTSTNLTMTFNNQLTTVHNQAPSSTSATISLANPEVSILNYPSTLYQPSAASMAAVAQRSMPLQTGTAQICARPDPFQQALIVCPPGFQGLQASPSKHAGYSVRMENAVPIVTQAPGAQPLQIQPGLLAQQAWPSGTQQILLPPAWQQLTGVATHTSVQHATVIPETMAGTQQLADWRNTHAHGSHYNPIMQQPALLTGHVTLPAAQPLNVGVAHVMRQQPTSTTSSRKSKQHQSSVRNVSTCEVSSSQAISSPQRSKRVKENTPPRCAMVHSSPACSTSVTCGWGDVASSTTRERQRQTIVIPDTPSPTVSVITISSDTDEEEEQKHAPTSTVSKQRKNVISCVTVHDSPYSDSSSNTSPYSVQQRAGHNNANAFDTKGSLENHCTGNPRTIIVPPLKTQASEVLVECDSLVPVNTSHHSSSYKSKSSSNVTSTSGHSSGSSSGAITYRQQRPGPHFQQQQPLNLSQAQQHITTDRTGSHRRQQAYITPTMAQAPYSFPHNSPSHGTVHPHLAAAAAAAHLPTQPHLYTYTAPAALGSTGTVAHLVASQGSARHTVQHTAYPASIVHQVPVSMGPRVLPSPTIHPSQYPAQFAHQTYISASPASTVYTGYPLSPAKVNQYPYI
Death-associated protein kinase 2 (Homo sapiens), sequence (Q9UIK4 whole entry, looked up): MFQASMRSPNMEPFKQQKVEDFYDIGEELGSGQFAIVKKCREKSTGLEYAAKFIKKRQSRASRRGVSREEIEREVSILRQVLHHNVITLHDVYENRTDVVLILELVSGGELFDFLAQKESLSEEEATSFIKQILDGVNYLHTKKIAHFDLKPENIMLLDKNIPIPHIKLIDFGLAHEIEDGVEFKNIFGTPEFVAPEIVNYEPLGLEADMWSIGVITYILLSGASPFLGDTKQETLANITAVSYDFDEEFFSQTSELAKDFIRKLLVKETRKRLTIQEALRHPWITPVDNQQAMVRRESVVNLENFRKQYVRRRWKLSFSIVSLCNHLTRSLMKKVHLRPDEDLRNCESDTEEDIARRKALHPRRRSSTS
Homeodomain-interacting protein kinase 1 (Homo sapiens), sequence (Q86Z02 whole entry, looked up): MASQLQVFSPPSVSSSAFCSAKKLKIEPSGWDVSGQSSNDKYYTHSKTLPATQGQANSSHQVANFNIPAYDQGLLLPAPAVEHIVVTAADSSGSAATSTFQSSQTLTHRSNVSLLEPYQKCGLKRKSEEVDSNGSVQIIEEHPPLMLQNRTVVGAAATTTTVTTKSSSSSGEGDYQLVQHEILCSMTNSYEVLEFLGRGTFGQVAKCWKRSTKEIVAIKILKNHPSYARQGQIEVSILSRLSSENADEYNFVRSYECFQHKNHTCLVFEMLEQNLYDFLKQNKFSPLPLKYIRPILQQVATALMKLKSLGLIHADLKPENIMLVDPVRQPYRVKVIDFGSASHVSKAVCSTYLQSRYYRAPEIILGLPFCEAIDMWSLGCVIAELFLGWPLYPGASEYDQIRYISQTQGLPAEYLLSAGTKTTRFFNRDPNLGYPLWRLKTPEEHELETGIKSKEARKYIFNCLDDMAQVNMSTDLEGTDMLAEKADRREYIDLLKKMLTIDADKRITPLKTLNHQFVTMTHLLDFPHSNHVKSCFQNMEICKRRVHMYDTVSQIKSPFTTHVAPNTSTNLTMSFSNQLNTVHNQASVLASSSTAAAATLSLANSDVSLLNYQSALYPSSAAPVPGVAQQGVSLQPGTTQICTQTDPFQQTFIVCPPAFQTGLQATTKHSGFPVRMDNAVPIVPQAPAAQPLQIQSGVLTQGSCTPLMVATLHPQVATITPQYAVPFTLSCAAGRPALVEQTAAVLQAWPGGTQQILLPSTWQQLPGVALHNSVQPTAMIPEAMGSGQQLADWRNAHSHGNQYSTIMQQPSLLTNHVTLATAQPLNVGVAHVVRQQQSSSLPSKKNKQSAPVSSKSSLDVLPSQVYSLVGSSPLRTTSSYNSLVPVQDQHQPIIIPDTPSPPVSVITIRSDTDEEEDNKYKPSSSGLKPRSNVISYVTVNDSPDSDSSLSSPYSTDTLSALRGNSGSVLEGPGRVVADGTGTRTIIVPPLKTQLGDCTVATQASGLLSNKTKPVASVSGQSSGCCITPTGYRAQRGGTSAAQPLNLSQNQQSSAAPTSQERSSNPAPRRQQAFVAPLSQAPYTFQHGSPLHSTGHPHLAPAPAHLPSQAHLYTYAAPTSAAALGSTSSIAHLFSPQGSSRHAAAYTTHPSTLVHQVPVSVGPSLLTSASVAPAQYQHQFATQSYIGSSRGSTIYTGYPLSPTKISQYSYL
Glycogen synthase kinase-3 beta, sequence (P49841 whole entry): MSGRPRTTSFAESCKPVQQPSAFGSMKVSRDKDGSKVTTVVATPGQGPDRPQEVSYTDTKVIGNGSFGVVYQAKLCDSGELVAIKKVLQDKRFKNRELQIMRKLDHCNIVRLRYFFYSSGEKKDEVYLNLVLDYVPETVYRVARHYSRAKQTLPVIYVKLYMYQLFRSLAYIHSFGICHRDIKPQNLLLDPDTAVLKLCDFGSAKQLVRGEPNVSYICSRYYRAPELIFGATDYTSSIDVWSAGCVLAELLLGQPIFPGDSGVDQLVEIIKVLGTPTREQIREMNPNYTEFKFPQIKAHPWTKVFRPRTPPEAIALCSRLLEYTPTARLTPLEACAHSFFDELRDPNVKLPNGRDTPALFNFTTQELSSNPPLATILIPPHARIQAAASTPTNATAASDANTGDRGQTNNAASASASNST
Death-associated protein kinase 3 (Homo sapiens), sequence (O43293 whole entry, looked up): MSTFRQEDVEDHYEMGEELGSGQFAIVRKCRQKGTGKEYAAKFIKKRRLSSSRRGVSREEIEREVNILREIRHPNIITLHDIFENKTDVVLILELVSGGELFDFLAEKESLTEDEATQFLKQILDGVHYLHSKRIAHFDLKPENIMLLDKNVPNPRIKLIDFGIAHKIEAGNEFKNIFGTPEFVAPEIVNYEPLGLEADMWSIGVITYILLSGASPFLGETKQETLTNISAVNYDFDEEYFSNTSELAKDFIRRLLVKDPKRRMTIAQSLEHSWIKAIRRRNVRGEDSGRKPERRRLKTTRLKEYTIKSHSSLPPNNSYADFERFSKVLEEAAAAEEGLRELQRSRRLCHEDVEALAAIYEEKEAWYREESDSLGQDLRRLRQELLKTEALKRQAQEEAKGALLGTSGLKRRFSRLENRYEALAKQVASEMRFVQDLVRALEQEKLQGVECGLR

Cmax [1]: < 100 nM | GI50 (HCT-116): 100 nM | IC50 [2]: < 3 nM | efflux ratio (MDR1 [3]): 100 | logD at 5 h (physchem): 2.5 | solubility at 24 h [4]: 3 µM (≈ 1.45 µg/mL) | Papp A→B (MDR1 [5]): 0.2 ×10⁻⁶ cm/s | microsomal CLint [6]: 65 µL/min/mg
Compound: CC(=O)Nc1cc(Nc2cc(Nc3ccn(CCN4CCCC4)n3)n3ncc(C#N)c3n2)ccc1C

Activity [8]: 18% | Activity [9]: 38% | IC50 [10]: 40 nM | IC50 [12]: 2600 nM | GI50 (HCT-116): 81 nM | IC50 [14]: 150 nM | fraction unbound at 10 µM [15]: 0.08 | IC50 [16]: 70 nM | logD at 5 h (physchem): 2.4 | IC50 [17]: 7200 nM | solubility at 24 h [4]: 8 µM (≈ 2.89 µg/mL) | half-life [20]: 2.6 h | Activity [21]: 39% | Activity [23]: 43% | microsomal CLint [6]: 15 µL/min/mg
Compound: CC(=O)Nc1cc(Nc2cc(NC3CC3)n3ncc(C#N)c3n2)ccc1C
inhibition in vivo at 5 mg/kg [7]: 37% | inhibition (Mus musculus [11]): Active | Activity [13]: 21% | inhibition (Mus musculus [18]): Active | inhibition (Mus musculus [19]): inactive | Activity [22]: 43% | Activity [24]: 22% | inhibition in vivo at 10 mg/kg [25]: 28%

GI50 (HCT-116): 59 nM | IC50 [2]: < 3 nM | bioavailability [26]: 47% | fraction unbound at 10 µM [15]: 0.2 | CL/F [27]: 23 mL/min/kg | logD at 5 h (physchem): 2.2 | solubility at 24 h [4]: 11 µM (≈ 4.44 µg/mL) | IC50 (cells): 6 nM | half-life [20]: 1.4 h | microsomal CLint [6]: < 4 µL/min/mg
Compound: CC(=O)Nc1cc(Nc2cc(NC3COC3)n3ncc(C#N)c3n2)ccc1C1CC1
IC50 [28]: > 33000 nM

IC50 (cells): > 3300 nM | IC50 [29]: 270 nM
Compound: CC(=O)Nc1cc(Nc2cc(NC3CC3)n3nccc3n2)ccc1C
